This test has as its target Protease (Human immunodeficiency virus 1, UniProt Q9YQ12). The test can be described thus: Inhibition of wild type HIV1 protease by FRET assay. In a few lines: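 Recombinant HIV-1 protease Q7K, desalted into 20 mM sodium acetate pH 5, apparent concentration ~50 nM (UV 280 nm). Inhibitors in DMSO, 12 concentrations, added with protease to buffer pH 4.7 (0.1 M NaOAc, 1 M NaCl, 1 mM EDTA, 1 mM DTT, 2% DMSO, 1 mg/mL BSA). Cleavage started by injecting EDANS/DABCYL peptide substrate. Ki from initial velocities fitted to the Morrison equation.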

Chain of Protease (Q9YQ12 whole entry): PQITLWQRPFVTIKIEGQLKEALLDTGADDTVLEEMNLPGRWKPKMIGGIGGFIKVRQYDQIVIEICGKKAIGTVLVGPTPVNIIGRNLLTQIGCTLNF

A word on the Ki: it is a dissociation constant, usually derived from enzyme kinetics or from competition with a known ligand. Regarding `COc1ccc(S(=O)(=O)N(CC(C)C)C[C@@H](O)[C@H](Cc2ccccc2)NC(=O)[C@@H]2CN(c3cccc(C(C)=O)c3)C(=O)O2)cc1` [(5S)-3-(3-Acetylphenyl)-N-[(1S,2R)-1-benzyl-2-hydroxy-3-[isobutyl[(4-methoxyphenyl)sulfonyl]amino]propyl]-2-oxooxazolidine-5-carboxamide], the Ki was 1 pM.

(Values after BindingDB's records for doi:10.1021/jm300238h (Sanford-Burnham Medical Research Institute, 2012).)
